The subject of one data set is CaCo-2 cells. Briefly: 72 h proliferation inhibition test. It is filed as cell-based, human. To be noted: SRB.
The subject of another data set is HT-29 cells. The data set can be described thus: 72 h proliferation inhibition test. Conditions: SRB. The class given is cell-based, human.
Another data set concerns the target recombinant human PDIA1 (Homo sapiens, UniProt P07237). The data set can be described thus: Enzymatic insulin reduction. The class given is biochemical. Conditions: for IC50: PDIA1 IC50, insulin reduction assay, full-length PDIA1 6 µg/ml (96 nM), pH 7.6, 37 °C.
A short description of data set [1]: Basal cytotoxicity test, neutral red uptake. It is filed as cell-based. To be noted: mouse, Balb/c 3T3 mouse embryo fibroblast cells.
The next data set addresses T1, recombinant human PDIA3 (Homo sapiens, UniProt P30101).
T1 sequence (P30101 25-505): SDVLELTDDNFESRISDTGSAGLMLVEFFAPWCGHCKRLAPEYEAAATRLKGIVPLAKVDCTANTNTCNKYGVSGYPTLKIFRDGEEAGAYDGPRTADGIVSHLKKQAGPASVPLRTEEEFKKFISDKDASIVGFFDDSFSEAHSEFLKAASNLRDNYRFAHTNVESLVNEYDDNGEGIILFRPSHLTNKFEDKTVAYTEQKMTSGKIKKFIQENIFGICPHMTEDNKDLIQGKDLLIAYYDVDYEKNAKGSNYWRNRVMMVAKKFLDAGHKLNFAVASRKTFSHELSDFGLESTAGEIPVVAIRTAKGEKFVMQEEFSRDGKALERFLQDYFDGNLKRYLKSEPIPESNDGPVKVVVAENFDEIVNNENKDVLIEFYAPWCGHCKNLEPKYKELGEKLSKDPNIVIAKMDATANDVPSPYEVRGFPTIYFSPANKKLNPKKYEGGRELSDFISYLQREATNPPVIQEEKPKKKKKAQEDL
The data set can be described thus: Enzymatic insulin reduction. The class given is biochemical. Summed up:
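Recombinant human PDIA3 (E. coli-expressed), 12 µg/ml (205 nM), was preincubated with test compound in 0.1 mM phosphate buffer pH 7.6, 2 mM EDTA and 0.08 mM DTT. Final DMSO was below 1%. Reaction was started with insulin plus DTT (final 0.15 mM insulin, 0.16 mM DTT). β-chain aggregation turbidity was read at 650 nm for 60 min at 37 °C.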

Data set [2] concerns the target PDIA1a domain (residues 18–137) of human PDIA1 (Homo sapiens, UniProt P07237). The data set can be described thus: Insulin turbidity assay with recombinant PDIA1a domain. It is filed as biochemical. To be noted: read-out: PDIA1a IC50 (insulin reduction); PDIA1a domain 8 µg/ml. Summed up:
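PDIA1a domain (human residues 18–137) was expressed in E. coli BL21(DE3) with an N-terminal His6-tag/TEV site, then purified by Ni affinity and size exclusion. Turbidity assay: 8 µg/ml protein in 0.1 mM potassium phosphate pH 7.6 and 2 mM EDTA, with 0.08 mM DTT during preincubation. Insulin with DTT was added to final 0.15 mM insulin and 0.16 mM DTT.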

In another data set the test system is arterial thrombosis. Briefly: Rat model of arterial thrombosis. Conditions: intravenously, 10 min prior to induction of arterial thrombosis, rats. It is filed as in vivo. The procedure, abridged:
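Wistar rats were anaesthetised with pentobarbital (40 mg/kg i.p.) on a 37 °C heated table. Right common carotid artery was stimulated at 1 mA for 10 min via an anode under the artery and a subcutaneous hind-limb cathode.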

Converted amounts (≈) assume the structure as drawn.

Chain of recombinant human PDIA1 (P07237 18-508): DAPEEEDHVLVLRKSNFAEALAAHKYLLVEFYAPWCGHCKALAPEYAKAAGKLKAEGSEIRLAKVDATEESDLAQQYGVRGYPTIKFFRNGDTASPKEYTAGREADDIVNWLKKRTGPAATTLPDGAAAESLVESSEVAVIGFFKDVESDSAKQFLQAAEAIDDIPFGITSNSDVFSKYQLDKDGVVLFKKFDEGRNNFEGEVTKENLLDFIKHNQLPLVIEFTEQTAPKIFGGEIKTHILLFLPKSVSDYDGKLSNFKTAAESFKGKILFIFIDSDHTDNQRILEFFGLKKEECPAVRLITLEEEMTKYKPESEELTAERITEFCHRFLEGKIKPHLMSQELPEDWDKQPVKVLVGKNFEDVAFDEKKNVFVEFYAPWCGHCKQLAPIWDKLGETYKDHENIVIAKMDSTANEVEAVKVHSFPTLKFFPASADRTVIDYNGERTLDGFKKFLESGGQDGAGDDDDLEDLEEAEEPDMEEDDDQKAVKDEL
Chain of PDIA1a domain (residues 18–137) of human PDIA1 (P07237 18-137): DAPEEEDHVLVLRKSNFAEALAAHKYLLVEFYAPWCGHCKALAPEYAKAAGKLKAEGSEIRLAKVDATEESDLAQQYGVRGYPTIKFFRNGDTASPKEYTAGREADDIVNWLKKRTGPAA

Turning to `O=C(C1CC1)N1CCN(Cn2sc3ccccc3c2=O)CC1` [LOC14], in the data set with CaCo-2 cells, the “IC50, 72-h antiproliferative assay, CaCo-2” value is recorded as 9.12 ± 3.4 µg/mL (≈ 28.7 µM). Besides, the “IC50, 72-h antiproliferative assay, HT-29” value in the data set on HT-29 cells stood at 12.64 ± 8.4 µg/mL (≈ 39.8 µM).
As to `CC(=O)C1CN1S(=O)(=O)c1ccc(C)cc1` (stereo not drawn) [Compound C-3263, 1-[1-(p-tolylsulphonyl)aziridin-2-yl]ethanone], on recombinant human PDIA1, the IC50 was found to be 15.6 ± 0.8 µM. Also, half-maximal inhibition in data set [1] (IC50 at 24 h) was put at 8 ± 1 µM.
On to `CCCCc1ccc(S(=O)(=O)N2CC2C=O)cc1` (stereo not drawn) [Compound C-3273, 1–(4-Butylphenyl)sulphonylaziridine-2-carbaldehyde], for which the values for the IC50 at recombinant human PDIA1 and at recombinant human PDIA3 were 3.2 ± 0.2 µM and 5.4 ± 0.2 µM, respectively. The IC50 at 24 h in data set [1] is < 1 µM.
PACMA31: the IC50 in data set [2] is 18.3 ± 0.7 µM.
In the case of `NC(=O)C1CN1` (stereo not drawn) [Leakadine, 2-carbamoylaziridine], the inhibition at 1000 µM on recombinant human PDIA1 (read-out: Inhibition of PDIA1 activity) is ~30%.
`Cc1ccc(S(=O)(=O)N2CC2C(=O)O)cc1` (stereo not drawn) [Compound C-3612, Lithium 1-tosylaziridine-2-carboxylate] returned an IC50 at 24 h in data set [1] of 2610 ± 89 µM.
In the case of `C[C@@H]1O[C@@H](OC[C@H]2O[C@@H](Oc3c(-c4ccc(O)c(O)c4)oc4cc(O)cc(O)c4c3=O)[C@H](O)[C@@H](O)[C@@H]2O)[C@H](O)[C@H](O)[C@H]1O` [rutin], the IC50 at recombinant human PDIA1 was 4 ± 0.3 µM; at recombinant human PDIA3, > 200 µM. In addition, the “effect on arterial thrombus formation (thrombus weight)” value in the data set with arterial thrombosis is “significantly inhibited arterial thrombus formation”.
With `Cc1ccc(S(=O)(=O)N2CC2C#N)cc1` (stereo not drawn) [Compound C-3314, 1-(p-tolylsulphonyl)aziridine-2-carbonitrile], the IC50 on recombinant human PDIA3 turned out to be 188 ± 7.5 µM. In addition, in data set [1], the IC50 at 24 h stood at 52 ± 3 µM.
For `COc1ccc(N2C(=O)/C(=C\c3ccc([N+](=O)[O-])s3)SC2=S)cc1` [CCF642], the IC50 in data set [2] was 13 ± 0.6 µM. Besides, the “IC50, 72-h antiproliferative assay, CaCo-2” value in the data set with CaCo-2 cells is given as 0.41 ± 0.1 µg/mL (≈ 1.08 µM). Moreover, the “IC50, 72-h antiproliferative assay, HT-29” value in the data set with HT-29 cells is 0.41 ± 0.05 µg/mL (≈ 1.08 µM).
For `Cc1ccc(S(=O)(=O)N2CC2C=O)cc1` (stereo not drawn) [Compound C-3262, 1-(p-tolylsulphonyl)aziridine-2-carbaldehyde], in data set [1], the IC50 at 24 h stood at 4 ± 0.2 µM.
As for `CCCCc1ccc(S(=O)(=O)N2CC2C(C)=O)cc1` (stereo not drawn) [Compound C-3272, 1-[1–(4-Butylphenyl)sulphonylaziridin-2-yl]ethanone], the IC50 at 24 h in data set [1] is < 1 µM.
As for `O=c1c(O[C@@H]2O[C@H](CO)[C@@H](O)[C@H](O)[C@H]2O)c(-c2ccc(O)c(O)c2)oc2cc(O)cc(O)c12` [isoquercetin], the “effect on arterial thrombus formation (thrombus weight)” value in the data set with arterial thrombosis is recorded as “only tended to reduce thrombosis”.
